Article PMC11661117 (bioRxiv, 2025)

Columns and labels:
[1] = tested on: HSV-1 strain K26 (GFP-expressing); test: 3D bioprinted HSE, submerged model, apical HSV-1 infection, GFP signal; type: cell-based; conditions: for Emax: Human alphaherpesvirus 1, 48 h, read-out: submerged Max Inhibition (%); for submerged Curve Class: CRC class for HSV-1 inhibition
Procedure, shortened: (§1)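 Skin equivalent: printed fibrin/gelatin/collagen dermis with tdTomato-labelled fibroblasts and 20,000 keratinocytes on a transwell. One day after keratinocyte seeding, GFP HSV-1 K26 (MOI 0.1) was added apically and test compound to the basal medium, and tissues fixed at 48 hpi. GFP and tdTomato total fluorescence were read from 4X z-stack maximum projections within a ~4 mm circular mask. Values were normalised to DMSO-infected and uninfected wells. Triplicate dose-response, curve-classed.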

tdTomato fibroblasts [2] = test: 3D bioprinted HSE, submerged model, tdTomato signal; type: cell-based, human; conditions: for CC50: read-out: submerged CC50, tdTomato fibroblasts, triplicate
Procedure, shortened: as §1

[3] = tested on: HSV-1 strain K26 (GFP-expressing); test: 3D bioprinted HSE, ALI model, basolateral HSV-1 infection, GFP signal; type: cell-based; conditions: for Emax: Human alphaherpesvirus 1, 48 h, read-out: ALI Max Inhibition (%); for ALI Curve Class: CRC class for HSV-1 inhibition
Procedure, shortened: (§2)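 Bioprinted dermal base (fibrinogen, gelatin, collagen I) on a transwell membrane, with 20,000 keratinocytes seeded on top and tdTomato-labelled fibroblasts. Four days after air-lift, GFP HSV-1 K26 (MOI 0.1, in cornification medium) and test compound were added basally, and tissues fixed at 48 hpi. Imaging: 4X z-stack maximum projection, edge mask and ≥14.8 µm object filter. GFP and tdTomato were normalised to infected DMSO and uninfected controls (tdTomato floor 0). Triplicate dose-response, curve-classed.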

[4] = tested on: HSV-1 strain K26 (GFP-expressing); type: cell-based; conditions: 2D monoculture
[5] = 3D bioprinted HSE, ALI model, tdTomato signal; type: cell-based, human; conditions: human
Procedure, shortened: as §2

[6] = tested on: HSV-1 strain K26 (GFP-expressing); type: cell-based; conditions: 2D monoculture; for selectivity ratio: read-out: selectivity index in fibroblasts
[7] = 3D bioprinted HSE, submerged model, tdTomato signal; type: cell-based, human; conditions: human
Procedure, shortened: as §1

primary keratinocytes = test: 2D cytotoxicity in uninfected primary keratinocytes; type: cell-based, human; conditions: absence of viral infection
tdTomato fibroblasts [8] = test: 3D bioprinted HSE, ALI model, tdTomato signal; type: cell-based, human; conditions: read-out: ALI CC50; tdTomato fibroblasts, triplicate
Procedure, shortened: as §2

[9] = Human alphaherpesvirus 1, read-out: submerged IC50 (μM)
[10] = Human alphaherpesvirus 1, read-out: ALI IC50 (μM)
[11] = read-out: submerged IC50, triplicate, 48HPI

| IC50 [1, 9] | IC50 [3, 10] | Compound | CC50 at 48 h [5] | Emax [1] | CC50 at 48 h [7] | Emax [3] | also measured |
| --- | --- | --- | --- | --- | --- | --- | --- |
|  |  | Nc1nc2c(ncn2COCCO)c(=O)[nH]1 [Acyclovir] |  |  |  |  | IC50 ([1]; submerged tissues, assay validation, fig. S5): 0.36 µM; cytotoxic effects on the fibroblasts (tdTomato fibroblasts [2]; submerged and ALI models, tdTomato signal): minimal cytotoxic effects; IC50 ([3]; Human alphaherpesvirus 1): < 0.04 µM |
| 0.27 µM | 0.16 µM | Cc1cccc(C)c1N(CC(=O)Nc1ccc(-c2ncon2)cc1)C(=O)C1CCS(=O)(=O)CC1 [Amenamevir] | > 10000 nM | 85.3% | > 10000 nM | 112% | selectivity index in keratinocytes [4]: > 250; selectivity index in fibroblasts [6]: > 400 |
| 1.48 µM | < 0.04 µM | COc1ccc(-c2nc(N3CCOCC3)c3sc(CN(C)c4ncc(C(=O)NO)cn4)cc3n2)cn1 [Fimepinostat] | > 10000 nM | 87.4% | > 10000 nM | 88.6% | inhibition of viral GFP expression in keratinocytes [4]: at least 50% |
|  |  | CC(C)c1cnn2c(NCc3ccccc3-n3cccn3)nc(OC3CCCNC3)nc12 (centres unmarked) [LDC4297] |  |  |  |  | CC50 (tdTomato fibroblasts [8]): > 10000 nM; submerged Curve Class ([1]; triplicate): −2.1; IC50 [1, 11]: 0.68 µM; submerged Max Inhibition (%) ([1]; triplicate, 48HPI): 94.82%; CC50 (tdTomato fibroblasts [2]): > 10000 nM; ALI Curve Class ([3]; triplicate): −1.1; IC50 ([3]; read-out: ALI IC50, triplicate, 48HPI): 0.11 µM; ALI Max Inhibition (%) ([3]; triplicate, 48HPI): 99.87% |
| 0.39 µM | 0.11 µM | O=C(Nc1ccc([N+](=O)[O-])cc1Cl)c1cc(Cl)ccc1O [Niclosamide] | > 10000 nM | 97.1% | > 10000 nM | 98.7% |  |
| 0.5 µM | 0.21 µM | Cc1nc(N(C)C(=O)Cc2ccc(-c3ccccn3)cc2)sc1S(N)(=O)=O [Pritelivir] | > 10000 nM | 94.6% | > 10000 nM | 102% | selectivity index in keratinocytes [4]: > 250; selectivity index in fibroblasts [6]: > 400 |
|  | 0.16 µM | C=CC(=O)N1CC/C(=C\c2ccc(F)c([N+](=O)[O-])c2)C(=O)/C(=C/c2ccc(F)c([N+](=O)[O-])c2)C1 [VLX1570] |  |  |  |  | CC50 (tdTomato fibroblasts [8]): > 10000 nM; submerged Curve Class ([1]; triplicate): −2.5; IC50 [1, 11]: 6.67 µM; submerged Max Inhibition (%) ([1]; triplicate, 48HPI): 55.49%; CC50 (tdTomato fibroblasts [2]): 8410 nM; ALI Curve Class ([3]; triplicate): −1.1; ALI Max Inhibition (%) ([3]; triplicate, 48HPI): 101.22% |
| 0.48 µM | 0.17 µM | O=C(/C=C\n1cnc(-c2cc(C(F)(F)F)cc(C(F)(F)F)c2)n1)NNc1ccccn1 [Verdinexor] | > 10000 nM | 68.6% | > 10000 nM | 108% | inhibition of viral GFP expression in keratinocytes [4]: at least 50% |
|  |  | Fluoroemetine |  |  |  |  | CC50 (tdTomato fibroblasts [8]): > 10000 nM; CC50 (tdTomato fibroblasts [2]): > 10000 nM |

| Compound | IC50 [1, 9] | IC50 [3, 10] | CC50 at 48 h [5] | Emax [1] | CC50 at 48 h [7] | Emax [3] | also measured |
| --- | --- | --- | --- | --- | --- | --- | --- |
| Nc1ccn([C@@H]2O[C@H](CO)[C@@H](O)C2(F)F)c(=O)n1 [Gemcitabine] | 0.19 µM | 0.16 µM | > 10000 nM | 99.8% | > 10000 nM | 102% | toxicity in keratinocytes (primary keratinocytes): showed toxicity in keratinocytes; selectivity ratio [6]: > 750 |
| CC(=O)O[C@H]1C[C@H](O[C@H]2[C@@H](O)C[C@H](O[C@H]3[C@@H](O)C[C@H](O[C@H]4CC[C@@]5(C)[C@H](CC[C@@H]6[C@@H]5C[C@@H](O)[C@]5(C)[C@@H](C7=CC(=O)OC7)CC[C@]65O)C4)O[C@@H]3C)O[C@@H]2C)O[C@H](C)[C@H]1O[C@@H]1O[C@H](CO)[C@@H](O)[C@H](O)[C@H]1O [Lanatoside C] | 0.09 µM | 0.08 µM | > 10000 nM | 107% | 2490 nM | 99.5% | toxicity in keratinocytes (primary keratinocytes): showed toxicity in keratinocytes; selectivity ratio [6]: > 750 |
| CC1(C)CC(=O)c2c(C(F)(F)F)nn(-c3ccc(C(N)=O)c(N[C@H]4CC[C@H](O)CC4)c3)c2C1 [SNX-2112] | 0.05 µM | < 0.04 µM | > 10000 nM | 102% | 1140 nM | 107% | toxicity in keratinocytes (primary keratinocytes): showed toxicity in keratinocytes |
